From ChEMBL document CHEMBL4765368, “Structure guided design and synthesis of furyl thiazolidinedione derivatives as inhibitors of GLUT 1 and GLUT 4, and evaluation of their anti-leukemic potential” (Eur J Med Chem, 2020)
Active and inactive are the calls of the source. The rule behind the calls is not given here.

How the values were obtained:
[1] = target: T1, Solute carrier family 2, facilitated glucose transporter member 1 (Homo sapiens) (UniProt P11166); assay: Inhibition of GLUT1 in human CCRF-CEM cells assessed as decrease in mTOR phosphorylation at 10 uM measured after 6 hrs by Western blot analysis; format: cell-based
T1 sequence (whole entry): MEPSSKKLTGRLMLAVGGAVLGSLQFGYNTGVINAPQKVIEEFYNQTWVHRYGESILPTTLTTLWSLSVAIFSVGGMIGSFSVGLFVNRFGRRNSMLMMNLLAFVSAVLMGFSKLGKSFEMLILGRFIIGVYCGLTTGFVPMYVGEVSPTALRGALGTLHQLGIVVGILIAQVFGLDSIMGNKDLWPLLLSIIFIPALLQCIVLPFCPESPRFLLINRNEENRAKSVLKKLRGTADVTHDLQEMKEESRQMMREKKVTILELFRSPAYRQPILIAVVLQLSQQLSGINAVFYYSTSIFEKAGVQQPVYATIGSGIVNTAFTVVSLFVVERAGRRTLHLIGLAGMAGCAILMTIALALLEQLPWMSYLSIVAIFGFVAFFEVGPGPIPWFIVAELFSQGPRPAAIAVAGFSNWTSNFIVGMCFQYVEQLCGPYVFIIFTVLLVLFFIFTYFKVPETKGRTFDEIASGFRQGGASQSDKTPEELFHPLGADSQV
In short: (§1)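 CEM cells were treated with 10 µM for 6 h. Untreated cells were the negative control and staurosporine the positive control. Cells were washed with cold PBS, lysed in Laemmli buffer with protease inhibitors, sonicated and quantified. Blots were blocked 45 min in PBS-Tween-5% milk, with primary antibody 3 h and secondary 1 h at room temperature.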

[2] = tested on: MDA-MB-231; assay: Cytotoxicity against human MDA-MB-231 cells assessed as reduction in cell viability measured after 48 hrs by Hoechst 33342/propidium iodide staining based imaging analysis; format: functional
In short: (§2)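 Cells were seeded at 10,000 per well (HS-27 at 3,000) in 10% FBS RPMI (leukemic lines) or DMEM (MDA-MB-231, HS-27). Compound in DMSO (1% v/v final) at 0.5–100 µM for 48 h. Hoechst 33342 and PI were added 2 h before automated imaging; dead cells were co-stained. Quadruplicates. CC50 was taken by linear interpolation between the two concentrations nearest 50% death.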

[3] = tested on: HS27; assay: Cytotoxicity against human HS27 cells assessed as reduction in cell viability measured after 48 hrs by Hoechst 33342/propidium iodide staining based imaging analysis; details: hs27, 48 h; in short: as §2
[4] = tested on: K562; assay: Cytotoxicity against human K562 cells assessed as reduction in cell viability measured after 48 hrs by Hoechst 33342/propidium iodide staining based imaging analysis; format: functional; in short: as §2
[5] = tested on: CCRF-CEM; assay: Cell cycle arrest in human CCRF-CEM cells assessed as increase in accumulation at sub-G0/G1 phase measured after 72 hrs by NIM-DAPI staining based flow cytometry; format: functional
In short: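 An asynchronous CEM culture was seeded at 100,000 cells/well in 1 mL complete RPMI and exposed to 10, 25 or 50 μM for 72 h. Controls were untreated cells, DMSO and hydrogen peroxide. Cells were pelleted at 262 g, resuspended, and stained with NIM-DAPI, which permeabilizes and stains DNA in one step. About 100,000 events per sample were read by flow cytometry. Triplicates.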

[6] = target: T1, Solute carrier family 2, facilitated glucose transporter member 1 (Homo sapiens); assay: Inhibition of GLUT1 in human CCRF-CEM cells assessed as upregulation of GRP78 expression at 10 uM measured after 6 hrs by Western blot analysis; format: cell-based; in short: as §1
[7] = target: T1, Solute carrier family 2, facilitated glucose transporter member 1 (Homo sapiens); assay: Inhibition of GLUT1 in human CCRF-CEM cells assessed as decrease in CDK2 phosphorylation at 10 uM measured after 6 hrs by Western blot analysis; format: cell-based; in short: as §1
[8] = target: T2, Solute carrier family 2, facilitated glucose transporter member 5 (Homo sapiens) (UniProt P22732); assay: Inhibition of transport activity of human GLUT5 expressed in hexose transporter deficient VW4000 yeast cells assessed as reduction in transporter-mediated [14C]-fructose uptake into cells at 100 uM measured after 10 mins by scintillation counting method; format: cell-based
T2 sequence (whole entry): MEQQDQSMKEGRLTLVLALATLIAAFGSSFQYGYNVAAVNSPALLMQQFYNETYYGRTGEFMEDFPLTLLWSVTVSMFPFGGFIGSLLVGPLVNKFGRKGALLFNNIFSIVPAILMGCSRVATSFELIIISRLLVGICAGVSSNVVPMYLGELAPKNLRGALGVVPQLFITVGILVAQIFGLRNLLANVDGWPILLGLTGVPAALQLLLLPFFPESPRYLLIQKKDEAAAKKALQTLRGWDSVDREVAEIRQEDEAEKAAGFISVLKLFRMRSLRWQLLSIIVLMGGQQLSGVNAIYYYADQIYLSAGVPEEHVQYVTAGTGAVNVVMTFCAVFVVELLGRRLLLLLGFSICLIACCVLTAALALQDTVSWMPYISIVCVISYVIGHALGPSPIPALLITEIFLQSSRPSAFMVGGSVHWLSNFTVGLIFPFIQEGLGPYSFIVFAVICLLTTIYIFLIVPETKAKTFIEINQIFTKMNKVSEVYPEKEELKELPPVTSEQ
In short: (§3)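 The hxt0 yeast strain expressing one human GLUT was grown at 30 °C and resuspended in PBS pH 7.4 at OD600 ~10. Uptake was started with 14C-glucose at 5 mM final (GLUT1, GLUT4) or 14C-fructose at 10 mM final (GLUT5). It was quenched after 10 min with ice-cold 0.1 M KPi/0.1 M LiCl pH 5.5, filtered and counted by scintillation. Compound at 100 μM with 1% DMSO; DMSO control and phloretin 200 μM (GLUT1/4) or MSNBA 100 μM (GLUT5) as references. Triplicates.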

[9] = tested on: CCRF-CEM; assay: Induction of apoptosis in human CCRF-CEM cells assessed as activation of caspase 3 at 10 uM measured after 6 hrs by Western blot analysis; format: functional, cell-based; in short: as §1
[10] = tested on: CCRF-CEM; assay: Induction of apoptosis in human CCRF-CEM cells assessed as early apoptotic cells at CC50 measured after 24 hrs by AnnexinV-FITC/propidium iodide staining based flow cytometry analysis relative to control; format: functional
In short: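 CCRF-CEM cells in RPMI with 10% FBS were seeded in 24-well plates, incubated overnight, given fresh medium, then treated for 24 h. Cells were PBS-washed, spun at 500 g for 5 min at 4 °C, and resuspended in ice-cold binding buffer. They were stained with annexin V-FITC and PI for 15 min on ice in the dark, then read by flow cytometry. Untreated cells were the negative control; triplicates.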

[11] = Toxicity in SCID mouse assessed as death at 500 mg/kg, ip administered as single dose; format: organism-based; details: in vivo
In short: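 SCID mice aged 8–10 weeks were kept in individually ventilated cages on a 12 h light/dark cycle with autoclaved pellets and water ad libitum.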

[12] = tested on: CCRF-CEM; assay: Cytotoxicity against human CCRF-CEM cells assessed as reduction in cell viability measured after 48 hrs by Hoechst 33342/propidium iodide staining based imaging analysis; format: functional; in short: as §2
[13] = Cytotoxicity against human WBC assessed as cell viability at higher concentration measured after 48 hrs by MTT assay relative to control; format: tissue-based
[14] = target: T1, Solute carrier family 2, facilitated glucose transporter member 1 (Homo sapiens); assay: Inhibition of transport activity of human GLUT1 expressed in hexose transporter deficient VW4000fgy1 yeast cells assessed as reduction in transporter-mediated [14C]-hexose uptake into cells by measuring relative activity at 100 uM measured after 10 mins by scintillation counting method relative to control; format: cell-based; design: scale not given: the % may be the effect or the level left; in short: as §3

SMILES	inhibition [1]	CC50 [2] [µM]	CC50 [3] [µM]	CC50 [4] [µM]	Activity [5]	inhibition [6]	inhibition [7]	inhibition [8]	Activity [9]	Activity [10] [%]	Activity [11]	CC50 [12] [µM]	Activity [13] [%]	Activity [14] [%]
O=C(CN1C(=O)S/C(=C/c2ccco2)C1=O)Nc1nc2ccccc2s1	Active	45.1	44	91.9	Dose-dependent effect	Active	Active	inactive	Active	1.38	Non-Toxic	1.7	> 62	
O=C(CN1C(=O)S/C(=C/c2ccco2)C1=O)Nc1ccc(Cl)c(Cl)c1			> 100	43.3				inactive				7.8		30
